Assay [1] relates to Isocitrate dehydrogenase [NADP] cytoplasmic (Homo sapiens), O75874 [R132H]. Particulars: dose 42.0 µM.
Assay [2] shares this test system. Particulars: dose 3-100 µM.
For assay [3], the target named is T1, Isocitrate dehydrogenase [NADP] cytoplasmic (Homo sapiens, UniProt O75874, R132H). The experiment in a line: Binding affinity to human recombinant IDH1 R132H mutant expressed in Escherichia coli BL21(DE3) pLysS cells assessed as dissociation constant by non-denaturing mass spectroscopic analysis.
Assay [4] has as its target T2, Isocitrate dehydrogenase [NADP] cytoplasmic (Homo sapiens, UniProt O75874). The conditions noted are these: dose 3-100 µM.
A short description of assay [5]: Selectivity index, ratio of IC50 for recombinant wildtype IDH1 expressed in Escherichia coli BL21(DE3) pLysS cells to IC50 for recombinant IDH1 R132H mutant (unknown origin) expressed in Escherichia coli BL21(DE3) pLysS cells.
Assay [6] has as its target T1, Isocitrate dehydrogenase [NADP] cytoplasmic. The experiment in a line: Inhibition of recombinant IDH1 R132H mutant (unknown origin) expressed in Escherichia coli BL21(DE3) pLysS cells using 2OG as substrate assessed as 2OG conversion to 2HG incubated for 60 mins in presence of NADPH by spectrophotometric analysis.
Assay [7] relates to Isocitrate dehydrogenase [NADP] cytoplasmic (Homo sapiens), O75874 [R132H]. The assay is described as follows: Binding affinity to recombinant IDH1 R132H mutant (unknown origin) expressed in Escherichia coli BL21(DE3) pLysS cells incubated in presence of MgCl2 by NMR analysis.
Assay [8] concerns the target T2, Isocitrate dehydrogenase [NADP] cytoplasmic. The assay is described as follows: Binding affinity to human recombinant IDH1 expressed in Escherichia coli BL21(DE3) pLysS cells assessed as dissociation constant by non-denaturing mass spectroscopic analysis.
For assay [9] the target is unchanged. The experiment in a line: Binding affinity to recombinant IDH1 (unknown origin) expressed in Escherichia coli BL21(DE3) pLysS cells incubated in presence of MgCl2 by ITC assay. In short, it runs like this: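 Homodimeric wt IDH1 in 50 mM tris–HCl, pH 7.5; cell 40 μM protein (4% v/v DMSO), titrant 200 or 400 μM compound (2% or 4% DMSO). 25 °C, stirring 750 rpm, 19 injections (0.4 μL then 18 × 2.0 μL, 150 s apart); thermodynamic parameters fitted from the heats.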

Assay [10] deals with Isocitrate dehydrogenase [NADP] cytoplasmic (Homo sapiens), O75874 [R132H]. The assay is described as follows: Binding affinity to recombinant IDH1 R132H mutant (unknown origin) expressed in Escherichia coli BL21(DE3) pLysS cells incubated in presence of MgCl2 by ITC assay. In short, it runs like this: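 IDH1 R132H homodimer in 50 mM tris–HCl, pH 7.5; 40 μM protein in cell (4% v/v DMSO) titrated at 25 °C with 200 or 400 μM compound (2% or 4% DMSO), 19 injections (0.4 μL, then 2.0 μL × 18, 150 s spacing), 750 rpm; thermodynamic parameters from fitted isotherm.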
(In general: ITC needs no label: the signal is the heat of the interaction.)

Assay [11] deals with T2, Isocitrate dehydrogenase [NADP] cytoplasmic. The assay is described as follows: Binding affinity to recombinant wildtype IDH1 (unknown origin) expressed in Escherichia coli BL21(DE3) pLysS cells incubated in presence of MgCl2 by NMR analysis.

The source made the active and inactive calls. The rule behind the calls is not given here. Where only a bound is given, the exact number is not on record here.

Broadly, the ΔTm is the shift of the melting midpoint relative to a reference. As usually defined, the Kd is the concentration at which binding is half-saturated. The IC50 is the concentration at which inhibition is half-maximal.

Sequence of Isocitrate dehydrogenase [NADP] cytoplasmic (Homo sapiens), O75874 [R132H] (O75874 whole entry R132H): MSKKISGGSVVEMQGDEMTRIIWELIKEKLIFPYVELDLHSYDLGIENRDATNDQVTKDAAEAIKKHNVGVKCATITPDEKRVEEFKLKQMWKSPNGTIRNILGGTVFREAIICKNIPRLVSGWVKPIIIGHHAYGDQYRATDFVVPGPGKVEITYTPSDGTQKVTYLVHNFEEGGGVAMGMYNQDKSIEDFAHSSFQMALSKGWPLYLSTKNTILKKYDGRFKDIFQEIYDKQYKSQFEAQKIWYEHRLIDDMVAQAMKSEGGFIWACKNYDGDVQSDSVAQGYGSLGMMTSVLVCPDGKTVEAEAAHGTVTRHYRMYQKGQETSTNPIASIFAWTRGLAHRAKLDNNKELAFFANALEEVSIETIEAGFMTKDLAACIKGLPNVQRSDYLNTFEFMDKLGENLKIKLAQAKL
T1 sequence (O75874 2-414 R132H limits assumed): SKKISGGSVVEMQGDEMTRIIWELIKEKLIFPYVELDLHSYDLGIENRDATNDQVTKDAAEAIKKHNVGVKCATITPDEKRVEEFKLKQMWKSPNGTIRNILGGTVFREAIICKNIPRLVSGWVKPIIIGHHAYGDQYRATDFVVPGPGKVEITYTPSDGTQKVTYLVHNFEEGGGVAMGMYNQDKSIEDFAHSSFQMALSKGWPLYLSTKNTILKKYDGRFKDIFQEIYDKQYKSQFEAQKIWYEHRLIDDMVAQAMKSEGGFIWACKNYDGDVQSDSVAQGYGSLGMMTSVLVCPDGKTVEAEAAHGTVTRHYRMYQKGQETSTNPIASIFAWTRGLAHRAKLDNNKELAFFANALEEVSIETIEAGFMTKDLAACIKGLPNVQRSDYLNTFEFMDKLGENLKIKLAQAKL
T2 sequence (O75874 whole entry): as the sequence (O75874 whole entry R132H) above, with H132R counted along it

In the case of `CC(=O)N1CCN(Cc2ccc([C@H](C)Nc3nccc(N4C(=O)OC[C@@H]4C(C)C)n3)cc2)CC1`, the ΔTm in assay [1] came to 11.2 °C; in [2], 11.7 °C.

With `Cc1ccccc1C(C(=O)NC1CCCCC1)N(C(=O)Cn1ccnc1C)c1cccc(F)c1` (stereo not drawn), the Kd in assay [3] came out at 98 µM.

On to `Cc1ccccc1C(C(=O)NC1CCCCC1)N(C(=O)Cn1cnc2ccccc21)c1cccc(F)c1` (stereo not drawn), for which the ΔTm amounted to 8.1 °C in assay [4] and 6.6 °C in assay [2]. The Ratio IC50 in assay [5] was greater than 556. In assay [6], the IC50 was 0.073 µM.

`COc1c(C)cc(NC(=O)c2nn(Cc3ccc(F)cc3)c3c2CN(C(=O)c2ccc[nH]2)C[C@]3(C)C(N)=O)cc1C`: the outcome in assay [7], in assay [9], in assay [10] and in assay [11] was Active. Also, the Kd was determined as 24 µM in assay [8] and 23 µM in assay [3].

(Values after ChEMBL document CHEMBL5352499, “Differentiating Inhibition Selectivity and Binding Affinity of Isocitrate Dehydrogenase 1 Variant Inhibitors” (J Med Chem, 2023).)
